Converted amounts (≈) assume the structure as drawn.
Tests used:
[1] = system: Escherichia coli; experiment: Antimicrobial activity against Escherichia coli ATCC 35218 assessed as diameter of inhibition zone at 40 uM after 24 hrs by Kirby -Baur disc diffusion method; format: functional; conditions: ATCC 35218, 24 h, read-out: DIZ
Outline: (§1)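 Kirby-Bauer disc diffusion was used. Acetone stocks (160 µM) were serially doubled down to 80, 40 and 20 µM. 4 µL of each went onto 5 mm sterile paper discs, which were dried 30 min at 50 °C. Inoculum was 1.5 × 10⁸ CFU/mL diluted to 3 × 10² CFU/mL, and 50 µL was spread on Mueller-Hinton agar. After 24 h at 37 °C the inhibition-zone diameter was measured. Ciprofloxacin served as positive control.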

[2] = system: Staphylococcus aureus; experiment: Antimicrobial activity against Staphylococcus aureus ATCC 11632 after 24 hrs by broth micro serial dilution method; format: functional; conditions: ATCC 11632, 24 h
Outline: (§2)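 This was broth microdilution in autoclaved Mueller-Hinton broth. 150 µL of compound per well was serially diluted […], and 50 µL of test organism was added. Plates were incubated 24 h at 37 °C and optical density was read.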

[3] = system: Bacillus cereus; experiment: Antimicrobial activity against Bacillus cereus MTCC 7350 assessed as diameter of inhibition zone at 20 uM after 24 hrs by Kirby -Baur disc diffusion method; format: functional; conditions: MTCC 7350, 24 h, read-out: DIZ; outline: as §1
[4] = system: Aspergillus niger; experiment: Antifungal activity against Aspergillus niger MTCC 1108 assessed as zone of inhibition at 80 uM after 48 hrs by disc diffusion method; format: functional; conditions: MTCC 1108, 48 h, read-out: IZ
Outline: (§3)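 Spores from 4-day potato dextrose agar cultures, suspended in sterile water at 1.5 × 10⁵ CFU/mL. 0.2 mL was spread on potato dextrose agar. 5 mm filter-paper discs soaked with test compound were laid on the lawn. Incubation was 48 h at 28 °C, then the inhibition zone was measured in mm. Fluconazole was the positive control and acetone the negative control.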

[5] = system: Escherichia coli; experiment: Antimicrobial activity against Escherichia coli ATCC 35218 after 24 hrs by broth micro serial dilution method; format: functional; conditions: ATCC 35218, 24 h; outline: as §2
[6] = system: Curvularia lunata; experiment: Antifungal activity against Curvularia lunata MTCC 581 assessed as zone of inhibition at 80 uM after 48 hrs by disc diffusion method; format: functional; conditions: MTCC 581, 48 h, read-out: IZ; outline: as §3
[7] = system: Salmonella typhi; experiment: Antimicrobial activity against Salmonella typhi ATCC 23564 assessed as diameter of inhibition zone at 80 uM after 24 hrs by Kirby -Baur disc diffusion method; format: functional, Salmonella enterica subsp. enterica serovar Typhi; conditions: Salmonella enterica, ATCC 23564, 24 h; read-out: DIZ
[8] = system: Aspergillus niger; experiment: Antifungal activity against Aspergillus niger MTCC 1108 after 48 hrs; format: functional; conditions: MTCC 1108, 48 h
[9] = system: Trichoderma viride; experiment: Antifungal activity against Trichoderma viride MTCC 1107 after 48 hrs; format: functional; conditions: MTCC 1107, 48 h
[10] = system: Aspergillus flavus; experiment: Antifungal activity against Aspergillus flavus MTCC 1021 after 48 hrs; format: functional; conditions: MTCC 1021, 48 h
[11] = system: Bacillus cereus; experiment: Antimicrobial activity against Bacillus cereus MTCC 7350 assessed as diameter of inhibition zone at 40 uM after 24 hrs by Kirby -Baur disc diffusion method; format: functional; conditions: MTCC 7350, 24 h, read-out: DIZ; outline: as §1
[12] = system: Pseudomonas aeruginosa; experiment: Antimicrobial activity against Pseudomonas aeruginosa ATCC 15499 assessed as diameter of inhibition zone at 80 uM after 24 hrs by Kirby -Baur disc diffusion method; format: functional; conditions: ATCC 15499, 24 h, read-out: DIZ; outline: as §1
[13] = system: Aspergillus flavus; experiment: Antifungal activity against Aspergillus flavus MTCC 1021 assessed as zone of inhibition at 80 uM after 48 hrs by disc diffusion method; format: functional; conditions: MTCC 1021, 48 h, read-out: IZ; outline: as §3
[14] = system: Curvularia lunata; experiment: Antifungal activity against Curvularia lunata MTCC 581 assessed as zone of inhibition at 40 uM after 48 hrs by disc diffusion method; format: functional; conditions: MTCC 581, 48 h, read-out: IZ; outline: as §3
[15] = system: Pseudomonas aeruginosa; experiment: Antimicrobial activity against Pseudomonas aeruginosa ATCC 15499 after 24 hrs by broth micro serial dilution method; format: functional; conditions: ATCC 15499, 24 h; outline: as §2
[16] = system: Mus musculus; experiment: Antiinflammatory activity in mouse assessed as inhibition of carrageenan-induced increase in paw volume at 200 mg/kg administered 1 hr prior to carrageenan challenge measured after 3 hrs relative to control; format: functional
Outline: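 Mice were fasted 2 h and placed in groups of five. Controls received saline i.p. Phenylbutazone was given at 100 mg/kg i.p., curcumin at 200 mg/kg i.p., and derivatives at 200 mg/kg. After 1 h, 0.1 mL of 1% carrageenan in saline was injected subplantar into the right hind paw. Paw volume was followed by plethysmometer for 3 h, and % inhibition was calculated as (Vc − Vt)/Vc × 100.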

[17] = system: Pseudomonas aeruginosa; experiment: Antimicrobial activity against Pseudomonas aeruginosa ATCC 15499 assessed as diameter of inhibition zone at 40 uM after 24 hrs by Kirby -Baur disc diffusion method; format: functional; conditions: ATCC 15499, 24 h, read-out: DIZ; outline: as §1
[18] = system: Trichoderma viride; experiment: Antifungal activity against Trichoderma viride MTCC 1107 assessed as zone of inhibition at 80 uM after 48 hrs by disc diffusion method; format: functional; conditions: MTCC 1107, 48 h, read-out: IZ; outline: as §3
[19] = system: HCT-116; experiment: Cytotoxicity against human HCT116 cells after 24 hrs by MTT assay; format: functional, cell-based
Outline: (§4)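 The MTT assay seeded 5 × 10⁴ cells per well and grew them 24 h in RPMI 1640 with compound at 2.5–200 µM. Medium without cells was the blank and adriamycin the positive control. MTT was added for 4 h at 37 °C, formazan was solubilised, and absorbance was read at 570 nm. IC50 is the concentration that cuts viability 50% against untreated cells.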

[20] = system: Curvularia lunata; experiment: Antifungal activity against Curvularia lunata MTCC 581 assessed as zone of inhibition at 20 uM after 48 hrs by disc diffusion method; format: functional; conditions: MTCC 581, 48 h, read-out: IZ; outline: as §3
[21] = system: Staphylococcus aureus; experiment: Antimicrobial activity against Staphylococcus aureus ATCC 11632 assessed as diameter of inhibition zone at 20 uM after 24 hrs by Kirby -Baur disc diffusion method; format: functional; conditions: ATCC 11632, 24 h, read-out: DIZ; outline: as §1
[22] = system: Trichoderma viride; experiment: Antifungal activity against Trichoderma viride MTCC 1107 assessed as zone of inhibition at 20 uM after 48 hrs by disc diffusion method; format: functional; conditions: MTCC 1107, 48 h, read-out: IZ; outline: as §3
[23] = system: Escherichia coli; experiment: Antimicrobial activity against Escherichia coli ATCC 35218 assessed as diameter of inhibition zone at 80 uM after 24 hrs by Kirby -Baur disc diffusion method; format: functional; conditions: ATCC 35218, 24 h, read-out: DIZ; outline: as §1
[24] = system: Aspergillus flavus; experiment: Antifungal activity against Aspergillus flavus MTCC 1021 assessed as zone of inhibition at 20 uM after 48 hrs by disc diffusion method; format: functional; conditions: MTCC 1021, 48 h, read-out: IZ; outline: as §3
[25] = system: Staphylococcus aureus; experiment: Antimicrobial activity against Staphylococcus aureus ATCC 11632 assessed as diameter of inhibition zone at 40 uM after 24 hrs by Kirby -Baur disc diffusion method; format: functional; conditions: ATCC 11632, 24 h, read-out: DIZ; outline: as §1
[26] = system: Aspergillus flavus; experiment: Antifungal activity against Aspergillus flavus MTCC 1021 assessed as zone of inhibition at 40 uM after 48 hrs by disc diffusion method; format: functional; conditions: MTCC 1021, 48 h, read-out: IZ; outline: as §3
[27] = system: Trichoderma viride; experiment: Antifungal activity against Trichoderma viride MTCC 1107 assessed as zone of inhibition at 40 uM after 48 hrs by disc diffusion method; format: functional; conditions: MTCC 1107, 48 h, read-out: IZ; outline: as §3
[28] = system: Aspergillus niger; experiment: Antifungal activity against Aspergillus niger MTCC 1108 assessed as zone of inhibition at 20 uM after 48 hrs by disc diffusion method; format: functional; conditions: MTCC 1108, 48 h, read-out: IZ; outline: as §3
[29] = system: HepG2; experiment: Cytotoxicity against human HepG2 cells after 24 hrs by MTT assay; format: functional, cell-based; outline: as §4
[30] = system: Salmonella typhi; experiment: Antimicrobial activity against Salmonella typhi ATCC 23564 after 24 hrs by broth micro serial dilution method; format: functional, Salmonella enterica subsp. enterica serovar Typhi; conditions: Salmonella enterica, ATCC 23564, 24 h
[31] = system: QG-56; experiment: Cytotoxicity against human QG56 cells after 24 hrs by MTT assay; format: functional, cell-based; outline: as §4
[32] = system: Salmonella typhi; experiment: Antimicrobial activity against Salmonella typhi ATCC 23564 assessed as diameter of inhibition zone at 40 uM after 24 hrs by Kirby -Baur disc diffusion method; format: functional, Salmonella enterica subsp. enterica serovar Typhi; conditions: Salmonella enterica, ATCC 23564, 24 h; read-out: DIZ
[33] = system: Aspergillus niger; experiment: Antifungal activity against Aspergillus niger MTCC 1108 assessed as zone of inhibition at 40 uM after 48 hrs by disc diffusion method; format: functional; conditions: MTCC 1108, 48 h, read-out: IZ; outline: as §3
[34] = system: Bacillus cereus; experiment: Antimicrobial activity against Bacillus cereus MTCC 7350 assessed as diameter of inhibition zone at 80 uM after 24 hrs by Kirby -Baur disc diffusion method; format: functional; conditions: MTCC 7350, 24 h, read-out: DIZ; outline: as §1
[35] = system: Pseudomonas aeruginosa; experiment: Antimicrobial activity against Pseudomonas aeruginosa ATCC 15499 assessed as diameter of inhibition zone at 20 uM after 24 hrs by Kirby -Baur disc diffusion method; format: functional; conditions: ATCC 15499, 24 h, read-out: DIZ; outline: as §1
[36] = system: Bacillus cereus; experiment: Antimicrobial activity against Bacillus cereus MTCC 7350 after 24 hrs by broth micro serial dilution method; format: functional; conditions: MTCC 7350, 24 h; outline: as §2
[37] = system: Escherichia coli; experiment: Antimicrobial activity against Escherichia coli ATCC 35218 assessed as diameter of inhibition zone at 20 uM after 24 hrs by Kirby -Baur disc diffusion method; format: functional; conditions: ATCC 35218, 24 h, read-out: DIZ; outline: as §1
[38] = system: Staphylococcus aureus; experiment: Antimicrobial activity against Staphylococcus aureus ATCC 11632 assessed as diameter of inhibition zone at 80 uM after 24 hrs by Kirby -Baur disc diffusion method; format: functional; conditions: ATCC 11632, 24 h, read-out: DIZ; outline: as §1
[39] = system: Salmonella typhi; experiment: Antimicrobial activity against Salmonella typhi ATCC 23564 assessed as diameter of inhibition zone at 20 uM after 24 hrs by Kirby -Baur disc diffusion method; format: functional, Salmonella enterica subsp. enterica serovar Typhi; conditions: Salmonella enterica, ATCC 23564, 24 h; read-out: DIZ
[40] = system: HeLa; experiment: Cytotoxicity against human HeLa cells after 24 hrs by MTT assay; format: functional, cell-based; outline: as §4
[41] = system: Curvularia lunata; experiment: Antifungal activity against Curvularia lunata MTCC 581 after 48 hrs; format: functional; conditions: MTCC 581, 48 h

`COc1cc(/C=C/C(CC(/C=C/c2ccc(O)c(OC)c2)=N/c2ccc(S(=O)(=O)Nc3nc(C)cc(C)n3)cc2)=N\c2ccc(S(=O)(=O)Nc3nc(C)cc(C)n3)cc2)ccc1O` gave a zone of inhibition at 40 µM [1] of 19 mm, an MIC [2] of 40 µM (≈ 35.6 µg/mL) and a zone of inhibition at 20 µM [3] of 11 mm. The zone of inhibition at 80 µM [4] was 14 mm, the MIC [5] was 20 µM (≈ 17.8 µg/mL) and the zone of inhibition at 80 µM [6] was 19 mm. For the same compound, the zone of inhibition at 80 µM [7] was 24 mm, the MIC [8] was 40 µM (≈ 35.6 µg/mL) and the MIC [9] was 20 µM (≈ 17.8 µg/mL). The MIC [10] was 80 µM (≈ 71.1 µg/mL), the zone of inhibition at 40 µM [11] was 18 mm and the zone of inhibition at 80 µM [12] was 23 mm. It also gave a zone of inhibition at 80 µM [13] of 12 mm, a zone of inhibition at 40 µM [14] of 16 mm and an MIC [15] of 40 µM (≈ 35.6 µg/mL). For the same compound, the inhibition in vivo at 200 mg/kg [16] was 40.3%, the zone of inhibition at 40 µM [17] was 18 mm and the zone of inhibition at 80 µM [18] was 22 mm. It also gave an IC50 [19] of 25 µM, a zone of inhibition at 20 µM [20] of 12 mm and a zone of inhibition at 20 µM [21] of 13 mm. It also gave a zone of inhibition at 20 µM [22] of 18 mm, a zone of inhibition at 80 µM [23] of 23 mm and a zone of inhibition at 20 µM [24] of 10 mm. It also gave a zone of inhibition at 40 µM [25] of 18 mm, a zone of inhibition at 40 µM [26] of 11 mm and a zone of inhibition at 40 µM [27] of 19 mm. For the same compound, the zone of inhibition at 20 µM [28] was 8 mm, the IC50 [29] was 50 µM and the MIC [30] was 40 µM (≈ 35.6 µg/mL). It also gave an IC50 [31] of 50 µM, a zone of inhibition at 40 µM [32] of 21 mm and a zone of inhibition at 40 µM [33] of 12 mm. For the same compound, the zone of inhibition at 80 µM [34] was 21 mm, the zone of inhibition at 20 µM [35] was 14 mm and the MIC [36] was 40 µM (≈ 35.6 µg/mL). It also gave a zone of inhibition at 20 µM [37] of 17 mm, a zone of inhibition at 80 µM [38] of 23 mm and a zone of inhibition at 20 µM [39] of 17 mm. The IC50 [40] was 25 µM and the MIC [41] was 20 µM (≈ 17.8 µg/mL).
